Data: publication PMC4029328 (Biomedical chromatography : BMC, 2013)
Where two headings read alike, the source gives them in different places.

How the values were obtained:
[1] = at equi-antinociceptive doses; ref Matsumoto et al., 2006; cited from earlier work
μ-opioid receptors = settings: ref Matsumoto et al., 2004, 2006; cited from earlier work
mice = settings: ref Matsumoto et al., 2005, cited from earlier work
opioid receptors [2] = settings: in vitro assays; ref Horie et al., 2005; cited from earlier work
[3] = Stability of 7-OHMG in rat plasma QC samples; format: in vitro ADME; settings: for Concentration measured: n=6
[4] = Intravenous pharmacokinetic study in rats; format: in vivo; settings: 4 mg/kg IV bolus, male Sprague Dawley rats, n=6, mean ± SD
Procedure, shortened: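 Male rats 240-250 g, housed 48 h, fasted 12 h predose and 4 h postdose, water free. Dosed via jugular vein cannula, 30 s bolus in 10% PEG 400 in water, prepared same day. Chloroform liquid-liquid extraction with tryptoline internal standard. Noncompartmental analysis.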

opioid receptors [5] = settings: pharmacological experiments; ref Watanabe et al., 1997; cited from earlier work
[6] = rat plasma, long term 30 days at -20 °C, spiked 20 ng/mL
[7] = rat plasma, long term 30 days at -20 °C, spiked 600 ng/mL
[8] = rat plasma, long term 30 days at -20 °C, spiked 3200 ng/mL
[9] = rat plasma, short term 12 hr at 25 °C, spiked 20 ng/mL
[10] = rat plasma, short term 12 hr at 25 °C, spiked 600 ng/mL
[11] = rat plasma, short term 12 hr at 25 °C, spiked 3200 ng/mL
[12] = rat plasma, three freeze thaw cycles, spiked 20 ng/mL
[13] = rat plasma, three freeze thaw cycles, spiked 600 ng/mL
[14] = rat plasma, three freeze thaw cycles, spiked 3200 ng/mL
[15] = reconstituted plasma extract, auto sampler 12 hr at 25 °C, spiked 20 ng/mL
[16] = reconstituted plasma extract, auto sampler 12 hr at 25 °C, spiked 600 ng/mL

CC[C@@H]1CN2CC[C@@]3(O)C(=Nc4cccc(OC)c43)[C@@H]2C[C@@H]1/C(=C\OC)C(=O)OC [7-OHMG, 7-hydroxymitragynine]
Times less constipating than morphine [1]: 4.9-6.4 times | Affinity for μ- versus δ- and κ-opioid receptors (μ-opioid receptors): higher affinity for μ-opioid receptors relative to the δ- and κ- receptors | Place preference (mice; 1 mg/kg dose): slight place preference | Place preference (mice; 2 mg/kg dose): strong place preference | Opioid agonistic effect among constituents of Mitragyna speciosa (opioid receptors [2]): most potent effect | Short-term stability in plasma ([3]; 12 h at room temperature): stable | Auto-sampler stability of reconstituted samples ([3]; 12 h in auto-sampler at 25 °C): stable | Long-term stability in plasma ([3]; 30 days at -20 °C): stable | Accuracy (measured vs spiked concentration) [3, 6]: 98% | Concentration measured [3, 6]: 19.6 ± 0.8 ng/mL | Accuracy (measured vs spiked concentration) [3, 7]: 101.7% | Concentration measured [3, 7]: 610.4 ± 28.8 ng/mL | Accuracy (measured vs spiked concentration) [3, 8]: 95.6% | Concentration measured [3, 8]: 3058.2 ± 320.4 ng/mL | Accuracy (measured vs spiked concentration) [3, 9]: 101.5% | Concentration measured [3, 9]: 20.3 ± 1.3 ng/mL | Accuracy (measured vs spiked concentration) [3, 10]: 108.8% | Concentration measured [3, 10]: 652.7 ± 17.8 ng/mL | Accuracy (measured vs spiked concentration) [3, 11]: 102.8% | Concentration measured [3, 11]: 3289.4 ± 197.2 ng/mL | Accuracy (measured vs spiked concentration) [3, 12]: 102% | Concentration measured [3, 12]: 20.4 ± 0.3 ng/mL | Accuracy (measured vs spiked concentration) [3, 13]: 105.2% | Concentration measured [3, 13]: 631.3 ± 40.2 ng/mL | Accuracy (measured vs spiked concentration) [3, 14]: 103.5% | Concentration measured [3, 14]: 3312.5 ± 163.5 ng/mL | Accuracy (measured vs spiked concentration) [3, 15]: 95.5% | Concentration measured [3, 15]: 19.1 ± 0.7 ng/mL | Accuracy (measured vs spiked concentration) [3, 16]: 94.7% | Concentration measured [3, 16]: 568.3 ± 43.9 ng/mL | Accuracy (measured vs spiked concentration) ([3]; reconstituted plasma extract, auto sampler 12 hr at 25 °C, spiked 3200 ng/mL): 99.8% | Freeze-thaw stability in plasma ([3]; three freeze-thaw cycles, stored at -20 °C and thawed to room temperature): stable | AUC0→∞ [4]: 98.3 ± 32.1 µg·min/mL | CL [4]: 44.2 ± 14.8 mL/min/kg | Cmax [4]: 3000 ± 300 ng/mL | MRT [4]: 70.9 ± 10.0 min | T1/2 [4]: 22.9 ± 3.6 min | Vd [4]: 1.5958 ± 0.5863 L/kg

mitragynine
Effect on opioid receptors (opioid receptors [5]): agonistic effects on opioid receptors
